# Many of the other results were omitted from the sample, so hits are more common in it than they were.
# STK33 kinase inh = blocks human STK33 kinase activity. purified STK33, MBP phosphorylation, ADP-Glo luminescence. inhibition, % at 10 µM. AID 2661. 0.073% of 320,000 active;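 active = inhibition at or above 25%, using the most active replicate where run in duplicate; inactive = inhibition below 25%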
# Target sequence (Q9BYT3 whole entry, looked up): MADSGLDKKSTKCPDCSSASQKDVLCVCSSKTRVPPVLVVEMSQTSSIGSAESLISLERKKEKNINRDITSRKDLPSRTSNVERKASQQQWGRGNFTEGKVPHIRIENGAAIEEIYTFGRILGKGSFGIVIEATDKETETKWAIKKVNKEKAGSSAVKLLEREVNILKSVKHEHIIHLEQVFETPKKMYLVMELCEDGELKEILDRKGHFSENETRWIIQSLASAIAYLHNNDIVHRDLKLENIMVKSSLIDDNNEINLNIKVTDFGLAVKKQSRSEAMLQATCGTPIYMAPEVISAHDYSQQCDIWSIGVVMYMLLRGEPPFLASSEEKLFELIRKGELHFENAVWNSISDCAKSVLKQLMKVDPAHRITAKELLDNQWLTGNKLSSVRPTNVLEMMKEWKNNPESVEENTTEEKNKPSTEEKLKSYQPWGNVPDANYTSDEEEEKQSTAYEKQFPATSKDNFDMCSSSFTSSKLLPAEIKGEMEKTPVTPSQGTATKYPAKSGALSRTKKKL
# DYRK1A inh = blocks rat Dyrk1A kinase activity; Q63470; ADP-Glo luminescence, NFATc1 peptide; inhibition, % at 12.5 µM; 0.43% of 310,000 active; in the data active = inhibition above about 50%;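 also: plate controls were vehicle with enzyme for no effect and no enzyme for full effect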
# GSK3beta inhib = human GSK3beta kinase inhibition; P49841; GST-GSK3beta kinase, ADP-Glo luminescence, 60 min; stronger effect = lower value; activity score (negative = inhibition), % at 10 µM; 0.038% of 300,000 active; AID 2097;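 active = more than half of replicate wells score below -50%, meaning over 50% inhibition versus plate controls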;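 also: 0% = median DMSO wells and -100% = median GW8510 positive control wells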
#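 Assay system: GST-fused GSK3beta enzyme, cell-free / Medium: Tris pH 7.5 buffer with MgCl2, DTT, BSA, heparin / Also added: peptide substrate plus 25 µM ATP (final) / Compound: 10 µM single point / Timing: kinase reaction with compound 60 min at room temperature / Detection: ADP-Glo luminescence / Benchmarks: DMSO neutral wells and GW8510 at 20 µM as positive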
# GSK3A inh = human GSK-3 alpha kinase inhibition. ADP-Glo luminescence, 60 min. P49840. 0.1% of 320,000 active. AID 2650. inhibition, % at 10 µM;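 active = more than half of replicates show inhibition above 20%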;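 also: GST-tagged GSK-3 alpha with peptide substrate and 25 µM ATP; 0% = DMSO neutral wells and 100% = GW8510 positive control wells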
# ADP-Glo artifact = interferes with ADP-Glo luciferase readout without Dyrk1A; shares compounds with DYRK1A inh; ADP-Glo luciferase artifact assay, no Dyrk1A, luminescence; AC50, µM (top dose mostly 12 µM), without a hit: top-dose activity change, negative = inhibition; 1,300 tested, under 10 active; AID 588348;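 active = fitted half-maximal dose AC50 no more than ten times the top valid tested dose, with luminescence dropping as dose rises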
# * = called active by the depositor; . = not tested or not shown.
SMILES,STK33 kinase inh,DYRK1A inh,GSK3beta inhib,GSK3A inh,ADP-Glo artifact
COc1ccc2c(Cl)c(C(=O)N/N=C/c3cccnc3)sc2c1,-0.4,63.7*,4.5,12.8,10.0%
CCCCNCCCCOc1ccccc1,-0.8,10.6,-3.9,-0.5,.
CC1CCCCC1NC(=O)CCn1ccc2cc(S(=O)(=O)N3CCCC3)ccc21 (stereo not drawn),-0.3,-8.3,-1.3,-1.6,.
Nc1cc2c(cc1[N+](=O)[O-])-c1ccccc1C2=NO,.,79.8*,.,.,7.1%
COC(=O)c1ccccc1C(=O)N(Cc1cccnc1)CC1CCCN(C2CCCCC2)C1 (stereo not drawn),-0.2,1.0,1.7,-2.5,.
CCOc1ccc(CCNC(=O)CCNC(=O)c2ccccc2Cl)cc1OCC,-0.6,-0.5,-0.8,0.3,.
CC(C)Oc1ccc(C2CNC(=O)C2)cc1 (stereo not drawn),-0.3,53.6*,-0.1,-1.1,8.0%
O=C(Nc1cccc(-c2nn[nH]n2)c1)c1ccc(Cl)s1,0.7,76.2*,-11.6,9.1,9.6%
CCCc1cc(C(=O)Nc2ccc(OC)cc2[N+](=O)[O-])cs1,.,-0.1,-5.5,.,.
O=S(=O)(O)c1cccc(N=Nc2c(O)ccc3ccccc23)c1,60.4*,74.2*,-1.1,46.1,9.7%
Cc1[nH]nc2c1-c1nc3ccccc3nc1C(C)(C)C2,10.1,79.8*,-5.3,36.2,8.6%
CCOC(=O)CSC1=NC(=O)/C(=C/c2ccc(OC)cc2)S1,0.4,70.9*,-6.3,2.3,8.0%
CCCn1c(NC(=O)c2cccc(S(=O)(=O)N3CCCC3)c2)nc2ccccc21,44.4*,34.7,0.8,0.1,.
CCN1C(=O)CC(c2ccccc2)N(C2CCCC2)c2nc(Nc3ccc(C(=O)NC4CCN(C)CC4)cc3OC)ncc21 (stereo not drawn),47.5*,44.5,.,5.9,.
NC1=NC(=Nc2cccc(S(N)(=O)=O)c2)c2ccccc21,0.5,-5.1,2.2,1.9,.
Cc1ccc(CCN2CCN=C2Nc2ccccc2)cc1,-1.4,8.7,.,-0.7,.
O=C(CCC(=O)Nc1ccccc1Cl)NN=C1CCCC1,-1.3,-0.8,-19.2,.,.
CCOC(=O)C[C@H]1c2cc(C(F)(F)F)ccc2S(=O)(=O)N1C(C)C,-2.6,53.5*,-3.0,0.7,11.6%
CC(C)(C)C(=O)Nc1nc(-c2ccc3c(c2)OCO3)cs1,1.1,17.0,-2.0,2.5,.
CNc1nc2c(N)ncnc2n1[C@H]1O[C@@H](CO)[C@H](O)[C@@H]1O,3.0,90.9*,-5.9,1.1,8.5%
N#Cc1c(N)n(C2OC(CO)C(O)C2O)c2ncnc(N)c12 (stereo not drawn),.,95.5*,.,.,9.0%
O=C(NCc1ccco1)C1CCN(C(=O)c2ccc([N+](=O)[O-])cc2)CC1,0.1,.,0.6,-2.5,.
N#Cc1c(N2CCCC2)nc(N)c2c(N)nc(N3CCCC3)cc12,5.2,67.2*,-0.6,-5.9,9.4%
CCCCCCCCCCCCN1[C@@H](CC(=O)OC)c2cc(C(F)(F)F)ccc2S1(=O)=O,0.2,53.3*,2.0,-0.7,12.5%
CCc1ncc(/C=C2\C(=O)Nc3ccccc32)[nH]1,48.5*,56.6*,-3.5,9.4,6.5%
SMILES,STK33 kinase inh,DYRK1A inh,GSK3beta inhib,GSK3A inh,ADP-Glo artifact
CN(C)/C=N/c1nc(-c2ccc3c(c2)OCO3)cs1,1.9,76.8*,0.1,.,6.4%
COc1cc(/C=C2/C(=N)N3C(SC)=NSC3=NC2=O)ccc1OC(=O)c1ccco1,7.5,57.6*,7.2,-1.0,10.8%
O=C(Nc1cccc(-c2nc3cccnc3s2)c1)c1cccnc1Cl,4.0,61.8*,1.7,39.8,7.8%
Cc1cc(N2CCCCC2)nc(SCC(=O)c2ccccc2)n1,-1.9,-8.6,-7.0,1.0,.
O=C(N/N=C/c1cccnc1)c1sc2ccccc2c1Cl,-1.0,0.5,0.0,1.8,.
COc1ccc(/C=C2\SC(N)=NC2=O)cc1,-23.4,82.9*,2.7,-1.1,8.8%
Cc1ccc(NC(=O)CSCC(=O)NNC(=O)c2nn(C)c(=O)c3ccccc23)cc1,-0.1,.,.,-2.8,.
CN1C(=O)c2c(sc3c2CC(C)(C)SC3)N2CCN=C12,.,-9.8,1.9,.,.
O=C(Nc1cccc(-c2cn3cccnc3n2)c1)c1ccc(Br)o1,32.0*,51.0*,3.9,0.2,10.1%
CSC1=NC2(C[C@H]2c2ccccc2)C(=O)N1C (stereo partly drawn),-2.4,-1.9,-2.1,-1.8,.
Cc1ncc(CO)c(/C=N/Nc2ccc(C(F)(F)F)cn2)c1O,4.5,50.3*,0.9,4.9,8.6%
COc1cc(C2C(C#N)=C(N)Oc3n[nH]c(-c4cccnc4)c32)ccc1OCC(N)=O (stereo not drawn),0.6,3.9,-18.2,4.3,.
NC1=NC(=O)C(=Cc2ccccc2)S1,.,7.9,.,.,.
Cc1ccc(NCc2nc(SCC(=O)Nc3ccccc3)n[nH]2)cc1,0.4,15.9,-1.2,-0.5,.
Cc1cc(N2CCN(c3ccccc3)CC2)n2nnnc2n1,0.7,5.4,1.0,-1.9,.
COc1ccc(-n2ccc(-c3nn(-c4cccc(C(F)(F)F)c4)ccc3=O)n2)cc1,-0.6,50.6*,-5.3,.,6.2%
CCc1ccc(S(=O)(=O)/N=C2\C=C(Nc3cccc(C(=O)O)c3)C(=O)c3ccccc32)cc1,1.1,42.0,-5.2,8.5,.
O=C(CC(O)(c1ccccc1)c1ccccc1)Nc1ccccn1,.,-4.0,.,.,.
Clc1ccc2[nH]c3c(c2c1)CCc1cn[nH]c1-3,9.1,51.3*,-35.9,15.0,6.8%
Cc1cccc(Cn2c(-c3ccc[nH]c3=O)nc3ccccc32)c1,-0.5,-1.9,2.2,0.7,.
O=C1c2ccccc2C(=O)C1c1ccccn1,35.0*,60.7*,-2.9,8.5,11.5%
CCOc1cc2c(C#N)c(N3CCCC3)nc(N)c2c(N)n1,0.3,-0.8,5.4,4.9,.
C/C(=N/NC(=O)c1ccc(Br)s1)c1cccnc1,3.7,51.5*,-5.8,8.6,6.8%
Cc1cc(N2CCN(c3ccccc3)CC2)n2c(n1)nc1ccccc12,1.1,11.2,-1.4,55.6*,.
C/C=C/Cn1c(SCc2ccc(Cl)cc2)nc2c1c(=O)[nH]c(=O)n2C,29.0*,2.5,-1.6,2.4,.
SMILES,STK33 kinase inh,DYRK1A inh,GSK3beta inhib,GSK3A inh,ADP-Glo artifact
COc1ccc(-c2ccc(=O)n(Cc3cccc([N+](=O)[O-])c3)n2)cc1,-1.8,64.0*,2.8,-3.5,7.5%
CCC(C)NC(=O)C1c2ccccc2C(=O)N1Cc1ccc(F)cc1 (stereo not drawn),-1.2,-2.4,-0.9,-2.0,.
Cc1ccc(Nc2nc(NCCCN3CCOCC3)nc(N)c2[N+](=O)[O-])cc1C,.,-7.0,-30.9,.,.
O=C(Nc1nc2ccccc2[nH]1)c1ccc(Br)o1,60.1*,3.6,-0.6,0.1,.
COC(=O)C1=C(C(=O)OC)C(c2cc(Br)ccc2O)c2sc(=O)[nH]c2S1 (stereo not drawn),0.5,63.3*,.,21.7,9.4%
CC(NC(=O)CSC(=S)N1CCCC1)c1ccc(S(N)(=O)=O)cc1 (stereo not drawn),-0.9,-7.0,-4.5,-1.2,.
CC(C)[C@H](NS(=O)(=O)c1ccc2c(c1)OCCO2)C(=O)OCC(=O)Nc1cc(Cl)ccc1Cl,-1.1,1.3,1.2,1.1,.
Cc1c(/C=C/C(=O)c2ccc(O)cc2)cnn1C,28.9*,-3.7,-0.3,3.4,.
Oc1ccc(-c2csc(-c3ccccc3)n2)cc1O,2.7,55.4*,-5.2,11.6,7.5%
